# Results published in ChEMBL document CHEMBL2086271, “Bicyclic Cyclohexenones as Inhibitors of NF-κB Signaling” (ACS Med Chem Lett, 2012).
# Calls of active or inactive are those of the source. The calls are words filed in the database; no cut-off is given here.
# How the values were obtained:
# [1] = test system: A549; assay: Inhibition of TNFalpha-induced NFkappaB in human A549 cells assessed as residual enzyme activity at 10 uM incubated for 30 mins prior to TNFalpha-induction measured after 7 hrs by luciferase reporter gene assay relative to control; assay type: cell-based
# In short: (§1)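 A549 human lung cells stably carry a luciferase reporter driven by six tandem consensus NF-κB sites. Signaling was induced with TNF-α, and compound was added at 100, 50 or 10 μM. Luciferase activity is expressed relative to the induced, DMSO-treated control, set at 100%. Mean ± SD reported.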
# [2] = test system: A549; assay: Inhibition of TNFalpha-induced NFkappaB in human A549 cells assessed as residual enzyme activity at 100 uM incubated for 30 mins prior to TNFalpha-induction measured after 7 hrs by luciferase reporter gene assay relative to control; assay type: cell-based; in short: as §1
# [3] = test system: A549; assay: Inhibition of TNFalpha-induced NFkappaB in human A549 cells assessed as residual enzyme activity at 50 uM incubated for 30 mins prior to TNFalpha-induction measured after 7 hrs by luciferase reporter gene assay relative to control; assay type: cell-based; in short: as §1
# [4] = test system: DU-145; assay: Cytotoxicity against human DU145 cells after 48 hrs by alamar blue assay; assay type: functional, cell-based
# In short: (§2)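 Viability read by Alamar Blue staining after 48 h exposure to a range of concentrations. Vero (African green monkey kidney epithelial), RWPE-1, DU-145 and CCRF-CEM human cells were used. IC50 is reported as mean ± SD.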
# [5] = test system: CCRF-CEM; assay: Cytotoxicity against human CCRF-CEM cells after 48 hrs by alamar blue assay; assay type: functional, cell-based; in short: as §2
# [6] = test system: DU-145; assay: Partial inhibition of IkappaB in human DU145 cells assessed as inhibition of TNFalpha-induced NFkappaB p65 nuclear translocation at 25 uM incubated for 14 hrs prior to TNFalpha-induction measured after 2 hrs by Western blot analysis; assay type: cell-based
# [7] = test system: DU-145; assay: Inhibition of IkappaB in human DU145 cells assessed as inhibition of TNFalpha-induced NFkappaB p65 nuclear translocation at 100 uM incubated for 14 hrs prior to TNFalpha-induction measured after 2 hrs by Western blot analysis; assay type: cell-based
# [8] = test system: DU-145; assay: Inhibition of NFkappaB in human DU145 cells assessed as inhibition of TNFalpha-induced IL8 mRNA production at 33 uM by RT-PCR analysis; assay type: cell-based
# In short: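 DU-145 cells were dosed with compound (100 or 33 μM) or DMSO vehicle, then induced with TNF-α. IL-8 mRNA was analysed by semiquantitative RT-PCR, with GAPDH as reference. Noninduced and induced cells served as controls.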
# [9] = test system: DU-145; assay: Inhibition of NFkappaB in human DU145 cells assessed as inhibition of TNFalpha-induced IL8 protein production at 33 uM by ELISA; assay type: cell-based
# In short: (§3)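 DU-145 cells were dosed with compound (100 or 33 μM) or DMSO vehicle, then NF-κB was induced with TNF-α. Secreted IL-8 in the culture medium was quantified by ELISA, with noninduced and induced controls. Mean ± SEM reported.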
# [10] = test system: CCRF-CEM; assay: Partial inhibition of IkappaB in human CCRF-CEM cells assessed as inhibition of PMA-induced NFkappaB p65 nuclear translocation at 25 uM incubated for 12 hrs prior to TNFalpha-induction measured after 4 hrs by Western blot analysis; assay type: cell-based
# [11] = test system: CCRF-CEM; assay: Inhibition of IkappaB in human CCRF-CEM cells assessed as inhibition of PMA-induced NFkappaB p65 nuclear translocation at 100 uM incubated for 12 hrs prior to TNFalpha-induction measured after 4 hrs by Western blot analysis; assay type: cell-based
# [12] = test system: A549; assay: Cytotoxicity against human TNFalpha-induced A549 cells assessed as decrease in cell viability at 50 uM incubated for 30 mins prior to TNFalpha-induction measured after 7 hrs by alamar blue staining relative to control; assay type: cell-based; settings: a549, 7 h
# [13] = test system: Vero; assay: Cytotoxicity against african green monkey Vero cells after 48 hrs by alamar blue assay; assay type: cell-based; settings: Chlorocebus sabaeus; in short: as §2
# [14] = test system: DU-145; assay: Ratio of cryptocaryone IC50 to compound IC50 for human DU145 cells; assay type: functional
# [15] = Selectivity index, ratio of IC50 for human RWPE1 cells to IC50 for human DU145 cells; assay type: functional
# [16] = Cytotoxicity against human RWPE1 cells after 48 hrs by alamar blue assay; assay type: cell-based; settings: RWPE-1, 48 h; in short: as §2
# [17] = Solubility of the compound in DMEM media; assay type: physicochemical
# [18] = test system: DU-145; assay: Inhibition of NFkappaB in human DU145 cells assessed as TNFalpha-induced IL8 protein level at 100 uM by ELISA; assay type: cell-based; in short: as §3
smiles,measurement,setting,value
CC(=O)[C@H]1CO[C@]2(C)C=C(c3ccccc3)[C@H](O)C[C@H]12 (racemic),inhibition,[1],inactive
same,inhibition,[2],inactive
same,inhibition,[3],inactive
CC(=O)O/C(C)=C1\CO[C@]2(c3ccccc3)C=CC(=O)C[C@H]12 (racemic; form 2) [listing 1 of 2 here],IC50,[4]; du-145,46 µM
same,IC50,"[5]; Homo sapiens, CCRF-CEM, 48 h",19 µM
CC(=O)O/C(C)=C1\CO[C@]2(C)C=C(Br)[C@H](O)C[C@H]12 (racemic),inhibition,[1],inactive
same,inhibition,[2],inactive
same,inhibition,[3],inactive
CC(=O)O/C(C)=C1\CO[C@]2(c3ccccc3)C=CC(=O)C[C@H]12 (racemic; form 1) [listing 1 of 2 here],inhibition,[6],Active
same,inhibition,[7],Active
same,Activity,[1],93.7%
same,inhibition,[8],Active
same,Activity,[2],17.3%
same,Activity,[9],2970 pg/mL
same,inhibition,[10],Active
same,Activity,[3],36.2%
same,inhibition,[11],Active
O=C1C[C@@H]2/C(=C(O)\C=C\c3ccccc3)C(=O)C=C[C@@H]2O1 [CRYPTOCARYONE],IC50,"[4]; Homo sapiens, DU-145, 48 h",2.3 µM
CC(=O)O/C(C)=C1\CO[C@]2(c3ccccc3)C=CC(=O)C[C@H]12 (racemic; form 1) [listing 2 of 2 here],Activity,[12],5%
same,IC50,[13],> 500 µM
same,IC50,"[4]; Homo sapiens, DU-145, 48 h",35.9 µM
same,Ratio IC50,[14],15
same,Ratio IC50,[15],2.75
same,IC50,[16],98.8 µM
same,IC50,[5]; ccrf-cem,26.4 µM
CC(=O)O/C(C)=C1\CO[C@]2(C)C=CC(=O)C[C@]12C (racemic),inhibition,[1],inactive
same,inhibition,[2],inactive
same,inhibition,[3],inactive
CC(=O)O/C(C)=C1\CO[C@]2(C)C=C(C)C(=O)C[C@H]12 (racemic),inhibition,[1],inactive
same,inhibition,[2],inactive
same,inhibition,[3],inactive
CC(=O)O/C(C)=C1\CO[C@]2(C)C=C(Br)C(=O)C[C@H]12 (racemic),inhibition,[1],inactive
same,inhibition,[2],inactive
same,inhibition,[3],inactive
CC(=O)O/C(=C1\CO[C@]2(C)C=CC(=O)C[C@H]12)c1ccccc1 (racemic),Activity,[12],10%
same,inhibition,[6],Active
same,IC50,[13],> 500 µM
same,inhibition,[7],Active
same,Activity,[1],90.9%
same,inhibition,[8],Active
same,Activity,[2],33.9%
same,Activity,[9],3480 pg/mL
same,inhibition,[10],Active
same,Activity,[3],61.6%
same,IC50,"[4]; Homo sapiens, DU-145, 48 h",33.7 µM
same,Ratio IC50,[14],15
same,inhibition,[11],Active
same,Ratio IC50,[15],0.44
same,IC50,[16],14.8 µM
same,IC50,"[5]; Homo sapiens, CCRF-CEM, 48 h",26.4 µM
CO[C@@]12C=C(Br)C(=O)C[C@@H]1/C(=C(/OC(C)=O)c1ccccc1)CC2 (racemic),solubility,[17],Insoluble
CC(=O)O/C(=C1\CO[C@]2(C)CCC(=O)C[C@H]12)c1ccccc1 (racemic),IC50,[13],> 500 µM
same,Activity,[1],109%
same,Activity,[2],76.1%
same,Activity,[3],94.4%
same,IC50,"[4]; Homo sapiens, DU-145, 48 h",> 500 µM
same,IC50,[16],> 500 µM
same,IC50,"[5]; Homo sapiens, CCRF-CEM, 48 h",> 500 µM
same,Activity,[18],4900 pg/mL
CC(=O)O/C(C)=C1\CO[C@]2(c3ccccc3)C=CC(=O)C[C@H]12 (racemic; form 2) [listing 2 of 2 here],Activity,[3],18%
